The list is not random: actives were taken first. Their share in the collection is about 2.1%.
PAX8 reporter: PAX8 transcriptional activity inhibition | RMG-I TPO-luciferase reporter, SteadyGlo, 24 h | inhibition, % at 12.6 µM | actives 1.2% (n = 360,000);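 active = mean replicate inhibition at least 60% with every replicate also reaching 60%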;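 also: luciferase light reporting Pax8 driven TPO promoter activity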
Shn3 inh set2: Schnurri-3 reporter inhibition in Clone20 osteoblasts; Clone20 osteoblast Shn3 3'UTR firefly luciferase, 24 h; inhibition, % at 12.5 µM; actives 0.52% (n = 360,000);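 active = mean inhibition of at least 75% with every replicate also reaching 75%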
FN deposit inh: fibronectin deposition inhibition. AH1F fibroblasts, Alexa488-fibronectin deposition fluorescence, overnight. inhibition, % at 12.6 µM. actives 0.086% (n = 350,000). AID 743247;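 active = mean inhibition across replicates of 30% or more, regardless of how many single replicates reach that level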
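Material: AH1F fibroblast monolayer depositing Alexa488-labelled fibronectin into matrix / Amount: 10000 AH1F cells per well / Signal: fluorescence 485/525 nm / Medium: DMEM, 2% serum / Compound: single dose, pinned / Incubation: 1 h cell adhesion before compound, then overnight fibronectin incubation / Reagent: Alexa488-FN, 24 nM final / Read-out: inhibition of fibronectin deposition signal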
LMP1 NFkB inh: inhibitors of Epstein-Barr LMP1-induced NF-kappaB reporter | inhibition, % at 12.5 µM | LMP1-induced NF-kappaB luciferase reporter cells, luminescence | actives 0.69% (n = 350,000); in the data active = inhibition above about 41%
EWS-Fli block: EWS/Fli transcriptional activity inhibition. A673 NR0B1-luciferase reporter, viability-normalised. inhibition, % at 12.6 µM. actives 0.67% (n = 350,000). AID 651661;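 active = mean inhibition of at least 50% after viability correction, with every replicate also passing that limit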;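 also: firefly luciferase signal divided by Alamar Blue viability fluorescence both relative to DMSO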
aSyn UTR inh: MLPCN primary screen, SNCA 5' untranslated region | alpha-synuclein 5'UTR reporter, inhibitor activity | inhibition, % (tested at 7.5 µM) | actives 0.82% (n = 300,000); in the data active = inhibition above about 60%;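 also: H4 neuroglioblastoma cells stably carrying SNCA 5'UTR luciferase fusion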
Numbers stand for hits.

What do the screens show for `O=C(C[C@H]1C=C[C@H](NC(=O)CC2CC2)[C@H](CO)O1)NCc1ccccc1`?
EWS-Fli block: inactive

Results for C/C=C/c1cnc2c(c1)C(=O)N([C@H](C)CO)C[C@H](C)[C@@H](CN(C)S(=O)(=O)c1ccccc1)O2 ?
FN deposit inh: inactive; EWS-Fli block: inactive

How did O=C1c2ccccc2C(Nc2ccc(Cl)cc2)N1CCN1CCOCC1 (stereo unspecified) do in these assays?
PAX8 reporter: inactive; Shn3 inh set2: inactive; FN deposit inh: inactive; LMP1 NFkB inh: 83; EWS-Fli block: inactive; aSyn UTR inh: inactive

How did O=C(/C=C/c1ccccc1Cl)N1CCOCC1 do in these assays?
PAX8 reporter: inactive; Shn3 inh set2: inactive; FN deposit inh: inactive; LMP1 NFkB inh: inactive; EWS-Fli block: inactive; aSyn UTR inh: inactive

How did C=CCn1nc([N+](=O)[O-])nc1Sc1cccc2cccnc12 do in these assays?
Shn3 inh set2: 89; LMP1 NFkB inh: inactive; aSyn UTR inh: inactive

Results for O=C(C[C@@H]1C/C=C/CC[C@H](Cc2ccc(F)cc2)C(=O)OC[C@@H](Cc2ccccc2)NC1=O)N[C@H](CO)Cc1ccccc1 ?
PAX8 reporter: 102.5; Shn3 inh set2: inactive; FN deposit inh: inactive; LMP1 NFkB inh: inactive; EWS-Fli block: inconclusive

What do the screens show for `COc1cc(C=CC(=O)c2cc(OC)c(OC)c(OC)c2)cc(OC)c1OC`?
PAX8 reporter: 95.8; Shn3 inh set2: inactive; FN deposit inh: inactive; LMP1 NFkB inh: inactive; EWS-Fli block: inactive

How did O=C(Nc1ccc(-c2nc3ccccc3o2)cc1)c1ccc(N2CCOCC2)c([N+](=O)[O-])c1 do in these assays?
Shn3 inh set2: 91.4; LMP1 NFkB inh: inactive; EWS-Fli block: inactive; aSyn UTR inh: inactive

Results for C[C@H]1CCCCO[C@@H](CN(C)C(=O)Nc2ccc3c(c2)OCO3)[C@@H](C)CN([C@@H](C)CO)C(=O)c2cc(NC(=O)NC3CCCCC3)ccc2O1 ?
PAX8 reporter: inactive; EWS-Fli block: inactive

What do the screens show for `CN(C)/N=C/c1ccc(Sc2ccc([N+](=O)[O-])cc2[N+](=O)[O-])o1`?
PAX8 reporter: inactive; Shn3 inh set2: inactive; FN deposit inh: inactive; LMP1 NFkB inh: inactive; aSyn UTR inh: inactive

Results for CCOc1cccc2sc(N(CCCN(C)C)C(=O)c3ccc(S(=O)(=O)N(C)Cc4ccccc4)cc3)nc12 ?
PAX8 reporter: inactive; Shn3 inh set2: inactive; FN deposit inh: inactive; LMP1 NFkB inh: inactive; EWS-Fli block: inactive; aSyn UTR inh: inconclusive

How did CCOc1ccccc1NC(=O)C(=O)N/N=C/c1cc(Br)ccc1O do in these assays?
PAX8 reporter: inactive; Shn3 inh set2: 90.8; FN deposit inh: inactive; LMP1 NFkB inh: inactive; EWS-Fli block: inactive; aSyn UTR inh: inactive

How did O=C1[C@@H]2Cc3c([nH]c4ccccc34)C(c3cccc(Br)c3)N2C(=O)CN1C1CCN(Cc2ccccc2)CC1 (stereo partly specified) do in these assays?
PAX8 reporter: 90.6; Shn3 inh set2: inactive; FN deposit inh: inactive; LMP1 NFkB inh: inactive; EWS-Fli block: inactive; aSyn UTR inh: inactive

Results for Cc1cccc(C)c1OCC(O)CN(Cc1ccccc1O)C1CCCCC1 (stereo unspecified) ?
PAX8 reporter: inactive; Shn3 inh set2: inactive; FN deposit inh: inactive; LMP1 NFkB inh: inactive; EWS-Fli block: inactive; aSyn UTR inh: 62

Results for CC=Cc1ccc2n(c1=O)C[C@H]1[C@H](CO)[C@@H](C(=O)NCC)N(C(=O)C3CCOCC3)[C@@H]21 (mixture of isomers) ?
EWS-Fli block: inactive

Results for CCn1c(C)nc2cc(C(=O)NN=Cc3ccc([N+](=O)[O-])cc3)ccc21 ?
PAX8 reporter: inactive; Shn3 inh set2: inactive; FN deposit inh: 31; LMP1 NFkB inh: inactive; EWS-Fli block: inactive

What do the screens show for `O=C(Nc1cccc(O)c1)C(=O)Nc1ccccn1`?
PAX8 reporter: 67; Shn3 inh set2: inactive; FN deposit inh: inactive; LMP1 NFkB inh: inactive; EWS-Fli block: inactive; aSyn UTR inh: inactive

How did CCOc1ccc2nc3cc(NCc4ccc(OC)cc4)ccc3c(N)c2c1 do in these assays?
Shn3 inh set2: inconclusive; LMP1 NFkB inh: inactive; aSyn UTR inh: 108.6
